Laboratory results reported in PubChem BioAssay.
Activity calls are given as the source filed them.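 The calls were made as follows, unless noted: active = NADPH fluorescence slope more negative than the mean of all samples by about 3 SD, 99.7% confidence; inactive = the rest.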

Experiments:
[1] = inhibitors of TNFa-induced NFkB p65 translocation, primary screen, imaging, HUVEC, MLSMR starter and 10KST1 sets (AID 438;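 active = inhibition above 20% together with a positive visual image hit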;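 also: compound added about 3h40 before a 20 min TNFalpha stimulation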;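 as to inhibition: signal is the nuclear over cytoplasmic p65 intensity ratio per well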); conditions: HUVEC TNFa-induced p65 nuclear translocation; cell count: measured here: nuclei count (cytotoxicity indicator), at 2.08 µM; inhibition: at 2 µM, stronger effect = higher value, 0% TNFa-plus-vehicle, 100% no-TNFa wells
[2] = reduction of polyQ htt aggregates in cells – imaging, exon1htt(103Q)mCFP cells, high-content imaging, primary screen (AID 483;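 active = visual image review flags a hit and inhibition of aggregation exceeds 20%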;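 also: compound exposure lasted 3 days before fixation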;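 as to nuclei count: percent of the per-plate median nuclei count of sample wells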); conditions: exon1htt(103Q)mCFP cell line, aggregate imaging, at 2 µM; inhibition of aggregation: stronger effect = higher value; nuclei count: measured here: cell count, toxicity
[3] = endothelial E-selectin expression blockers – imaging, HUVEC, immunofluorescence, MLSMR starter and 10KST1 sets, primary screen (AID 487;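 active = visually confirmed hit in the image check and inhibition above 20%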;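 as to inhibition: signal is fraction of cell area covered by stained E-selectin grains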;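 as to nuclei count: 100% = median nuclei count of all wells on the same plate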); conditions: HUVEC TNFalpha-induced E-selectin immunofluorescence imaging, at 2 µM; inhibition: stronger effect = higher value; nuclei count: measured here: cell number, toxicity
[4] = target: Voltage-gated potassium channel subunit beta-2 (Rattus norvegicus) (UniProt P62483); assay: inhibitors of rat Kvbeta2 reductase activity – biochemical, NADPH fluorescence, primary screen (AID 622;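 active = fluorescence slope higher than the sample average by over 3 SD, cut at about -0.22 in these data, passing the limit was not always enough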;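 also: slope of raw intensity against log time taken from 70 to 1610 s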); conditions: recombinant KvBeta, 4-cyanobenzaldehyde reduction, at 10 µM, stronger effect = higher value
[5] = target: Voltage-gated potassium channel subunit beta-2 (Rattus norvegicus) (UniProt P62483); assay: enhancers of rat Kvbeta2 NADPH turnover – biochemical, NADPH fluorescence, primary screen (AID 623); conditions: Recombinant KvBeta, NADPH fluorescence decrease slope, 10 min; at 10 µM; stronger effect = lower value;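 also: fluorescence intensity change per second fitted from 20 to 320 s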
[6] = target: Muscarinic acetylcholine receptor M4 (Homo sapiens) (UniProt P08173); assay: M4-linked GIRK flux change, two-sided – cell-based, HEK293 M4/GIRK, thallium flux, BTC-AM, M4 allosteric agonist project, primary screen (AID 625;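 active = fluorescence slope after compound addition differing from the mean of all tested samples at 99.7% confidence, mostly higher but some lower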;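 also: thallium influx through GIRK channels coupled to M4 in HEK293 cells with BTC-AM dye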); conditions: at 10 µM, actives lie on both sides
Method in brief: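 assay system = HEK293 cells with M4 receptor and GIRK channels | medium = pH 7.3 thallium assay buffer | doses = 10 µM final, single point | timing = cells overnight at 37 °C, BTC-AM loading 1 h, reads 2 min total | signal = BTC-AM fluorescence, 1 Hz kinetic reads | read-out = post-addition slope, 15–24 s, of baseline-normalized fluorescence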

[7] = blockers of RIG-like receptor reporter activation – cell-based, Sendai virus stimulus, luciferase, 10K MLSCN set, TLR/RLR signaling modifier project, primary screen (AID 602276;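 active = inhibition at or above 50% at 10 µM; inactive = inhibition below 50%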;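 also: firefly luciferase from ISG56 promoter only with Renilla not read in this screen; 0% = Sendai virus plus DMSO and 100% = medium plus DMSO without virus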); conditions: HEK293 RL24 IRF3 luciferase reporter, at 10 µM, stronger effect = higher value
[8] = TLR3 IRF3 reporter activation blockers – cell-based, poly I:C stimulus, luciferase, 10K MLSCN set, primary screen (AID 602277;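 active = inhibition of the reporter signal at or above 50%; inactive = inhibition below 50%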); conditions: HEK293-TLR3 RL24 IRF3 luciferase reporter, at 10 µM, stronger effect = higher value

Voltage-gated potassium channel subunit beta-2 (Rattus norvegicus), sequence (P62483 whole entry, looked up): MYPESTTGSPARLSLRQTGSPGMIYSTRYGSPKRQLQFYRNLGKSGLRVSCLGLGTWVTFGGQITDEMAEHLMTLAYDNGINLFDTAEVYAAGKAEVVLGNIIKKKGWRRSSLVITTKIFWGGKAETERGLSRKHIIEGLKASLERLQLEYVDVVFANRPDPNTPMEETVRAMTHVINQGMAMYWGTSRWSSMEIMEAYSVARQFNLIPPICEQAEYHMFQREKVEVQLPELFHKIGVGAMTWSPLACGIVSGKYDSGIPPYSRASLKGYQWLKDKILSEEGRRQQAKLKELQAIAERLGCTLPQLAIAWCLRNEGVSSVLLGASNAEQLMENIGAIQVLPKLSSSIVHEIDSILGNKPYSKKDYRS
Muscarinic acetylcholine receptor M4 (Homo sapiens), sequence (P08173 whole entry, looked up): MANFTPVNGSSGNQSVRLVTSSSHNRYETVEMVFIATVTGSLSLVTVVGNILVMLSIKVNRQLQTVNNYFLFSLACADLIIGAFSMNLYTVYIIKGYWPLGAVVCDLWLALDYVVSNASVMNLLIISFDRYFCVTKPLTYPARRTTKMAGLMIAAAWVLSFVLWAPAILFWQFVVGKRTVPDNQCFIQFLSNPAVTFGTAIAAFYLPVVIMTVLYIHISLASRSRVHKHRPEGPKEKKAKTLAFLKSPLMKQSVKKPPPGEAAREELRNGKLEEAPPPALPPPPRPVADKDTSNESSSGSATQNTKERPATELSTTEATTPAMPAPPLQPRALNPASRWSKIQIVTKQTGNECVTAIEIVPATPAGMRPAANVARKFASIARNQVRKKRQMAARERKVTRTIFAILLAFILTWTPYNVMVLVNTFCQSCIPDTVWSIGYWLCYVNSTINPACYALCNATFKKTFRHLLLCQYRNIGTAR

Compound | cell count [1] | inhibition [1] | inhibition of aggregation [2] | nuclei count [2] | inhibition [3] | nuclei count [3] | fluorescence slope [4] | NADPH fluorescence slope [5] | fluorescence slope [6] | inhibition [7] | inhibition [8]
O=C(C1CC1)N(Cc1ccco1)c1nc(-c2ccccc2)cs1 | 336 | 6.6% (inactive) | 3.5% (inactive) | 104% | -72.7% (inactive) | 109% | -0.445 (inactive) | -8.7e-05 (inactive) | 0.00828 (inactive) | -13.9% (inactive) | -15.4% (inactive)
Cc1ccc(-c2ccc(=O)n(CCC(=O)NCc3ccccn3)n2)cc1 | 366 | -15.6% (inactive) | -2.2% (inactive) | 99.9% | -2.7% (inactive) | 108% | -0.534 (inactive) | -3e-05 (inactive) | 0.00635 (inactive) | 14.5% (inactive) | 21.8% (inactive)
COc1ccc(-c2cn3cc(C)ccc3n2)cc1OC | 442 | -10.5% (inactive) | -3.3% (inactive) | 103% | -4.7% (inactive) | 109% | -0.357 (inactive) | -3e-05 (inactive) | 0.00466 (inactive) | 29.4% (inactive) | -10.4% (inactive)
O=C(Nc1ncnc2sc3c(c12)CCCCC3)c1ccco1 | 260 | -7% (inactive) | 32.4% (active) | 85.3% | 62.2% (inactive) | 65.2% | -0.542 (inactive) | -1.4e-05 (inactive) | 0.0064 (inactive) | 21.8% (inactive) | 22.6% (inactive)
Cc1cc(=O)[nH]c2c1cnn2Cc1ccccc1 | 270 | 3.9% (inactive) | 13.6% (inactive) | 79.2% | -37.7% (inactive) | 104% | -0.483 (inactive) | -6.1e-05 (inactive) | 0.00447 (inactive) | 13.7% (inactive) | 15.7% (inactive)
CCCCC(=NCCO)C1=C(O)C(C(=O)OC)C(C)(C)CC1=O (stereo not drawn) | 473 | 1.8% (inactive) | 0.5% (inactive) | 102% | -64.1% (inactive) | 167% | -0.407 (inactive) | 5e-05 (inactive) | 0.00804 (inactive) | 16.3% (inactive) | 18.4% (inactive)
Cc1ccccc1CS(=O)(=O)Cc1ccc(C(=O)NCCCN2CCOCC2)o1 | 434 | 5% (inactive) | -1.9% (inactive) | 99% | -156% (inactive) | 120% | -0.586 (inactive) | -2.7e-05 (inactive) | 0.00703 (inactive) | -17.1% (inactive) | -16.4% (inactive)
CCOC(=O)c1nn(-c2sc(C(=O)OC)c(C)c2C(=O)OC)cc1O | 449 | -6.2% (inactive) | 1% (inactive) | 94.5% | 0.1% (inactive) | 108% | -0.518 (inactive) | -3.7e-05 (inactive) | 0.00503 (inactive) | 20.5% (inactive) | 24.1% (inactive)
CN1CC[n+]2cnc3ccccc3c21 | 600 | 1.2% (inactive) | -17.8% (inactive) | 103% | -9.4% (inactive) | 122% | -0.585 (inactive) | -8.5e-05 (inactive) | 0.00403 (inactive) | 16.8% (inactive) | 19.3% (inactive)
CCN1CCN(C(=O)c2ccc3c(=O)n(C4CCCC4)c(=S)[nH]c3c2)CC1 | 507 | -4.3% (inactive) | 8.5% (inactive) | 82.3% | -19.6% (inactive) | 111% | -0.517 (inactive) | 6.6e-05 (inactive) | 0.00572 (inactive) | -15.8% (inactive) | -6.81% (inactive)
COc1cc(-c2nc(-c3cccc(C(F)(F)F)c3)no2)cc(OC)c1OC | 413 | 5.3% (inactive) | 3.5% (inactive) | 102% | -78.2% (inactive) | 109% | -0.554 (inactive) | -5.5e-05 (inactive) | 0.00715 (inactive) | 3.75% (inactive) | -10.8% (inactive)
CCCn1nnnc1SCC(=O)c1ccc2c(c1)OCCO2 | 571 | 2.6% (inactive) | -22.6% (inactive) | 120% | 34% (inactive) | 101% | -0.441 (inactive) | 0.000111 (inactive) | 0.00722 (inactive) | -31.3% (inactive) | -69.8% (inactive)
COC(=O)c1sc(NC(=O)COc2ccccc2OC)nc1C | 368 | -4.7% (inactive) | -9.7% (inactive) | 96.7% | -153% (inactive) | 122% | -0.229 (inactive) | -2.1e-05 (inactive) | 0.00636 (inactive) | 9.11% (inactive) | 2.53% (inactive)
COc1ccc(CNc2nc3nc(C)cc(C)n3n2)cc1OC | 646 | -15.5% (inactive) | 39.5% (active) | 107% | -5.7% (inactive) | 115% | -0.422 (inactive) | -0.000434 (inactive) | 0.00355 (inactive) | 13.3% (inactive) | 12.9% (inactive)
CCOc1ccc2[nH]c(=O)c(CN(Cc3ccccc3)C(=O)N3CCCC3)cc2c1 | 497 | -14.1% (inactive) | 14.8% (inactive) | 67.9% | 54.1% (inactive) | 48.2% | -0.475 (inactive) | 6.7e-06 (inactive) | 0.00557 (inactive) | 10.6% (inactive) | 25.9% (inactive)
O=C(O)C1C2CCC(O2)C1C(=O)Nc1cccc(F)c1 (stereo not drawn) | 596 | -2% (inactive) | -0.8% (inactive) | 109% | -56.8% (inactive) | 104% | -0.435 (inactive) | -3.5e-06 (inactive) | 0.00527 (inactive) | 20.3% (inactive) | 19.5% (inactive)
CSc1nnc2c3ccccc3n(CCc3ccccc3)c2n1 | 665 | -0.5% (inactive) | 20.5% (inactive) | 83.8% | 19.4% (inactive) | 104% | -0.342 (inactive) | 1.9e-05 (inactive) | 0.00531 (inactive) | -13.2% (inactive) | -163% (inactive)
C=CCOc1nc(N2CCCC2)nc(N2CCCC2)n1 | 579 | -7.6% (inactive) | 4.8% (inactive) | 109% | 23.8% (inactive) | 84.1% | -0.551 (inactive) | -8.3e-05 (inactive) | 0.00552 (inactive) | 10.7% (inactive) | 14.3% (inactive)
COC(=O)c1cc(O)c(OCc2ccccc2)c(O)c1 | 775 | -2.2% (inactive) | 20.1% (inactive) | 112% | -8.4% (inactive) | 112% | -0.552 (inactive) | 4.3e-05 (inactive) | 0.00449 (inactive) | -22% (inactive) | -58.4% (inactive)
Cn1cnnc1SCC(=O)NCc1cccc(C(F)(F)F)c1 | 352 | 1.1% (inactive) | 0.1% (inactive) | 116% | -95.6% (inactive) | 118% | -0.532 (inactive) | 3.5e-05 (inactive) | 0.00701 (inactive) | 4.51% (inactive) | 3.97% (inactive)
Cc1ccccc1NC(=O)C1CCC(C)(C(=O)O)C1(C)C (stereo not drawn) | 485 | 3.5% (inactive) | 1.6% (inactive) | 94.4% | -269% (inactive) | 109% | -0.581 (inactive) | 1.1e-05 (inactive) | 0.00574 (inactive) | -5.54% (inactive) | 8.98% (inactive)
Cc1ccccc1-c1nc2ccccc2c(=O)n1C1CCS(=O)(=O)C1 (stereo not drawn) | 368 | 3.8% (inactive) | -7.2% (inactive) | 110% | -4.7% (inactive) | 102% | -0.614 (inactive) | 9.6e-06 (inactive) | 0.00582 (inactive) | 21% (inactive) | 31% (inactive)
Cc1ccc(CCNC(=O)C2CCN(S(=O)(=O)c3cccc4nsnc34)CC2)cc1 | 644 | 5.2% (inactive) | -9.1% (inactive) | 96.4% | -129% (inactive) | 158% | -0.461 (inactive) | 0.000103 (inactive) | 0.00736 (inactive) | 0.47% (inactive) | -16.3% (inactive)
COc1ccc(-c2noc(CN3CCC(Cc4ccccc4)CC3)n2)cc1 | 322 | -0.7% (inactive) | -24.1% (inactive) | 104% | -98.5% (inactive) | 123% | -0.553 (inactive) | 6.3e-06 (inactive) | 0.00696 (inactive) | -7.04% (inactive) | -6.07% (inactive)
COc1ccc(N2C(=O)C3CCCN3C2c2ccc(F)cc2)cc1Cl (stereo not drawn) | 412 | -2.7% (inactive) | -12.9% (inactive) | 101% | 18.5% (inactive) | 89.1% | -0.538 (inactive) | -1.5e-05 (inactive) | 0.00539 (inactive) | 7.49% (inactive) | 14.6% (inactive)
CCOC(=O)c1ccc(NC(=O)CCc2nc(-c3ccc(C)cc3)no2)cc1 | 368 | 0.7% (inactive) | 21.5% (inactive) | 103% | -32.9% (inactive) | 116% | -0.556 (inactive) | -2.2e-05 (inactive) | 0.0041 (inactive) | 11.4% (inactive) | -5.93% (inactive)
CCCn1nc(NS(=O)(=O)c2ccccc2)c2cc3ccccc3nc21 | 468 | -3.8% (inactive) | -8.5% (inactive) | 110% | 12% (inactive) | 102% | -0.598 (inactive) | 2.9e-05 (inactive) | 0.00512 (inactive) | 6.34% (inactive) | 14.1% (inactive)
CC1(C)Cc2noc(N)c2C(C)(C)N1OC(=O)c1cccs1 | 379 | 0% (inactive) | 5.5% (inactive) | 110% | -80.4% (inactive) | 129% | -0.46 (inactive) | 1.8e-05 (inactive) | 0.00603 (inactive) | 4.03% (inactive) | 12.6% (inactive)
